Consider 12 compounds from ChEMBL document CHEMBL1125032, “Structure-activity relationship of antiestrogens. Effect of the side chain and its position on the activity of 2,3-diaryl-2H-1-benzopyrans” (J Med Chem, 1990).

Experiment [1] addresses T1, Estrogen receptor (Rattus norvegicus) (UniProt P06211+Q62986). Nature of the experiment: Estrogenic activity as mean uterine weight in rats on 10 ug dose. In kind it is functional. The essentials:
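Immature female Charles Foster rats (21–23 days old, 25–40 g) received 10 µg/rat subcutaneously, suspended in 0.1 mL propylene glycol–0.9% saline (1:1, v/v), daily for three days. Controls received vehicle alone. Uterine wet weight was taken at autopsy 24 h after the final dose and given as mean ± SD in mg from 6–9 animals.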

The target of experiment [2] is T1, Estrogen receptor (Rattus norvegicus). Nature of the experiment: Relative binding affinity against estrogen receptor(ER). In kind it is protein assay. The procedure, abridged: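 Uterine cytosol came from immature rats primed with 0.1 µg E2 24 h before sacrifice. It was incubated 18–20 h at 4 °C, in triplicate, with competitor (10⁻⁴–10⁻⁹ M) and ³H-E2 (5×10⁻⁹ M) in TEA buffer, pH 7.4, containing 7% DMF. Free ligand was removed with charcoal-dextran (20 min), and bound radioactivity was measured by scintillation counting.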

Experiment [3] shares this target. Kind of experiment: Antiestrogenic activity in presence of unlabeled estradiol as mean uterine weight in rats after 0.3 ug dose. In kind it is functional. The procedure, abridged:
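Immature female Charles Foster rats (21–23 days old, 25–40 g) were given 10 µg/rat of compound subcutaneously in 0.1 mL propylene glycol–0.9% saline (1:1, v/v) on three consecutive days. They were co-injected with 0.3 µg E2 at a different site. Controls got E2 plus vehicle. Uteri were weighed 24 h after the last injection. Values are mean ± SD, 6–9 animals.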

Experiment [4] addresses Estrogen receptor beta (Rattus norvegicus) (UniProt Q62986). Nature of the experiment: Mean percent inhibition of Estrogen receptor beta in rat. Further details: concentration or dose not given beside the values. The note with it: concentration not given here. The essentials:
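Immature female rats were dosed subcutaneously with 10 µg/rat for three days together with 0.3 µg E2 at a separate site. Uterine weight was read 24 h after the last dose. Inhibition of E2-stimulated uterine growth was calculated from the mean uterine weights of the vehicle-alone, E2-alone and compound-plus-E2 groups.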

For experiment [5], the target named is Anti-estrogen binding site (AEBS) (Homo sapiens) (UniProt Q15125+Q9UBM7). Kind of experiment: Relative binding affinity against Antiestrogen binding site(AEBS). In kind it is functional. The conditions noted are these: Rattus norvegicus. The essentials: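 Rat liver microsomal fraction was first incubated 2 h at 4 °C with 2 µM diethylstilbestrol to saturate ER sites. It was then incubated 18 h at 4 °C with competitor (1×10⁻⁹ to 3×10⁻⁶ M) and ³H-tamoxifen (1×10⁻⁹ M) in 35% DMF–TEA buffer. Charcoal-dextran was added for 15 min at 4 °C, the tubes were centrifuged at 1000g, and the supernatant was counted.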

Some results are limits rather than exact numbers.

Estrogen receptor beta (Rattus norvegicus), sequence (Q62986 whole entry): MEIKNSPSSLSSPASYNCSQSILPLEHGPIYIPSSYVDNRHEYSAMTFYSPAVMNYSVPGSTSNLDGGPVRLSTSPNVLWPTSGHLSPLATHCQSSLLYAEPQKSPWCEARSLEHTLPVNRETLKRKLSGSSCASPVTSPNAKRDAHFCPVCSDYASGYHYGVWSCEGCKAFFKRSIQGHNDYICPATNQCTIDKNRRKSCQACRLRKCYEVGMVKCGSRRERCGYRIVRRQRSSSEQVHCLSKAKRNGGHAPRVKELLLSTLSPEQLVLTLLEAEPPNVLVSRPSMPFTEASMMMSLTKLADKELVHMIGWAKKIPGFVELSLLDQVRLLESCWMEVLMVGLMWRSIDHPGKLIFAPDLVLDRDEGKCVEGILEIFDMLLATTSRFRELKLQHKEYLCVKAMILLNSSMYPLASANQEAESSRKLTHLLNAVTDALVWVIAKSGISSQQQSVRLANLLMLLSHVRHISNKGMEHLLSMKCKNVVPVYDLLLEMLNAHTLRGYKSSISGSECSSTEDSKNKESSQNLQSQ

One may read the inhibition as how much of the control response was suppressed. As for `Oc1ccc(C2Oc3ccccc3C=C2c2ccccc2)cc1` (configuration not stated), the Mean weight in experiment [1] turned out to be 12.6 mg; in experiment [3], 45.5 mg. In addition, the relative binding affinity (RBA) in experiment [2] is 0.05. This compound also registered an inhibition in experiment [4] of 0%.

On to `C1=C(c2ccccc2)C(c2ccccc2OCCN2CCCCC2)Oc2ccccc21` (configuration not stated), for which the Mean weight came to 11.1 mg in experiment [1] and 43.1 mg in experiment [3]. For the same compound, the relative binding affinity (RBA) in experiment [2] was < 0.001. In addition, the inhibition in experiment [4] is 0%.

With `C1=C(c2ccccc2)C(c2ccc(OCCN3CCCC3)cc2)Oc2ccccc21` (configuration not stated), the relative binding affinity (RBA) is 0.5 in experiment [2] and 134 in experiment [5]. For the same compound, in experiment [3], the Mean weight amounted to 26.6 mg. This compound showed an inhibition in experiment [4] of 56%.

Regarding `CN(C)CCOc1ccc(C2Oc3ccccc3C=C2c2ccccc2)cc1` (configuration not stated), the Mean weight was 33.9 mg in experiment [1] and 36.5 mg in experiment [3]. The relative binding affinity (RBA) in experiment [2] came to 0.11; in experiment [5] it was 98. In experiment [4], the inhibition was found to be 30%.

For `CCCCNCC(O)COc1ccc(C2Oc3ccccc3C=C2c2ccccc2)cc1` (configuration not stated), the Mean weight is 8.7 mg in experiment [1] and 45.9 mg in experiment [3]. This compound displayed an inhibition in experiment [4] of 0%.

`CC1=C(c2ccccc2)C(c2ccc(OCCN3CCCC3)cc2)Oc2ccccc21` (configuration not stated): the Mean weight was determined as 27.2 mg in experiment [1] and 27 mg in experiment [3]. Further, the relative binding affinity (RBA) in experiment [2] stood at 9.9; in experiment [5], 150. Besides, the inhibition in experiment [4] was found to be 56%.

As to `CCC1=C(c2ccccc2)C(c2ccc(OCCN3CCCC3)cc2)Oc2cc(OC)ccc21` (configuration not stated), the Mean weight in experiment [1] worked out at 34.5 mg; in experiment [3], 40.6 mg. Moreover, the figures for the relative binding affinity (RBA) in experiment [2] and in experiment [5] were 2.1 and 51, respectively. The compound also had an inhibition in experiment [4] of 0%.

Regarding `C1=C(c2ccccc2)C(c2cccc(OCCN3CCCCC3)c2)Oc2ccccc21` (configuration not stated), the values for the Mean weight in experiment [1] and in experiment [3] were 17.4 mg and 42.2 mg, respectively. Besides, in experiment [2], the relative binding affinity (RBA) was < 0.001. For the same compound, the inhibition in experiment [4] was determined as 0%.

On to `C1=C(c2ccccc2)C(c2ccc(OCCN3CCCCCC3)cc2)Oc2ccccc21` (configuration not stated), for which the Mean weight in experiment [1] came to 19.3 mg; in experiment [3], 23.1 mg. In addition, the relative binding affinity (RBA) in experiment [2] stood at 0.24; in experiment [5], 153. The compound further had an inhibition in experiment [4] of 61%.

On to `COc1ccc2c(c1)OC(c1ccc(OCCN3CCCC3)cc1)C(c1ccccc1)=C2` (configuration not stated), for which the relative binding affinity (RBA) came out at 0.4 in experiment [2] and 66 in experiment [5]. In addition, the inhibition in experiment [4] was determined as 48%.

As to `OCC(O)COc1ccc(C2Oc3ccccc3C=C2c2ccccc2)cc1` (configuration not stated), the figures for the Mean weight in experiment [1] and in experiment [3] were 20.7 mg and 38.8 mg, respectively.

Take `C1=C(c2ccccc2)C(c2ccc(OCCN3CCCCC3)cc2)Oc2ccccc21` (configuration not stated): the figures for the relative binding affinity (RBA) in experiment [2] and in experiment [5] were 0.3 and 225, respectively. Besides, the inhibition in experiment [4] was 75%.
